High-throughput results from PubChem.
mABHD4 FP: inhibitors of mouse ABHD4. inhibition, % at 8.92 µM. purified mABHD4, FP-Rh probe fluorescence polarization. 0.54% of 370,000 active. Q8VD66;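 active = inhibition exceeding the mean over every tested compound plus 3 SD, cut at about 30% in these data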;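 also: 0% = plate median of compound wells and 100% = S159A mutant with DMSO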
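Test system: mouse ABHD4 enzyme, wild type. Reagent: FP-Rh fluorescent activity-based probe, added after compound pre-incubation. Timing: pre-incubation 45 min, probe exposure 60 min, at 25 °C. Technique: FP readout, ex 525 nm / em 598 nm. Benchmarks: high control S159A mutant with DMSO, low control median of compound wells.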
PAFAH2 inh: inhibitors of human PAFAH2 | Q99487 | recombinant PAFAH2, FP-rhodamine activity probe, fluorescence polarization | inhibition, % at 3.39 µM | 0.99% of 340,000 active | AID 492956;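 active = inhibition above the mean over all tested compounds plus 3 SD, cut at about 30% in these data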;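 also: inhibitors block probe labeling of enzyme so polarization drops; 0% = enzyme with DMSO and 100% = wells lacking PAFAH2 protein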
PAFAH1B2 inh: inhibitors of human PAFAH1B2; P68402; recombinant PAFAH1B2, FP-rhodamine activity probe, fluorescence polarization; inhibition, % at 3.39 µM; 1.2% of 340,000 active; AID 492953;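 active = inhibition above the mean of all tested compounds plus 3 SD, cut at about 24% in these data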;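 also: 0% = enzyme with DMSO and 100% = wells lacking PAFAH1B2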
Target sequence (P68402 whole entry, looked up): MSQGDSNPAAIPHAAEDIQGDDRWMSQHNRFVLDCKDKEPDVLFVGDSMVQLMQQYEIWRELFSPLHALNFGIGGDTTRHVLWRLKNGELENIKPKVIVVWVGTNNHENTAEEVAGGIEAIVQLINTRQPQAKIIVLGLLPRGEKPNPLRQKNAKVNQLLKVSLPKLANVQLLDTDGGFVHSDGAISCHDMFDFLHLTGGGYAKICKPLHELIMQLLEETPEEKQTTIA
PAFAH1B3 inh: PAFAH1B3 (human) inhibition | Q15102 | recombinant PAFAH1B3, FP-rhodamine probe, fluorescence polarization | inhibition, % at 3.39 µM | 0.28% of 340,000 active;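 active = inhibition above the screen-wide average of all tested compounds plus 3 SD, cut at about 25% in these data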;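 also: 0% = enzyme with DMSO only and 100% = wells lacking PAFAH1B3 protein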
Target sequence (Q15102 whole entry, looked up): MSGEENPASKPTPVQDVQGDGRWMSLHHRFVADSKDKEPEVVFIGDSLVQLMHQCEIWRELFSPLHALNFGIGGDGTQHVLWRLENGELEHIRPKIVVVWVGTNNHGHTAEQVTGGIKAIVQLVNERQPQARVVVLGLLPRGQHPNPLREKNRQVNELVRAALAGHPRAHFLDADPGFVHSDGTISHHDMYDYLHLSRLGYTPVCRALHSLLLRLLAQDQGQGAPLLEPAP
HTRA1 inhibitor: inhibitors of human serine peptidase HTRA1 | Q92743 | recombinant HTRA1, FP-rhodamine activity-based probe, fluorescence polarization | inhibition, % at 5.96 µM | 0.5% of 340,000 active | AID 504803; in the data active = inhibition above about 36%;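 also: 0% = enzyme with DMSO and 100% = wells lacking enzyme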
pPAFAH inh: pPAFAH (human) enzyme inhibition | Q13093 | recombinant pPAFAH, FP-rhodamine probe fluorescence polarization | inhibition, % at 3.39 µM | 1.5% of 330,000 active | AID 463082;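 active = inhibition above the mean inhibition across the screen plus 3 SD, cut at about 25% in these data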;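 also: inhibitors block binding of the rhodamine activity-based probe so polarization drops; 0% = enzyme with DMSO and 100% = wells lacking pPAFAH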
Active calls of the source: *. Only some compounds are listed: those with a hit (about 2.8% of all), similar ones and a draw of the others.

For O=C(O)c1cc(NS(=O)(=O)c2ccc3ccccc3c2)ccc1O the results were mABHD4 FP -11, PAFAH2 inh 21, PAFAH1B2 inh 48*, PAFAH1B3 inh 5, HTRA1 inhibitor -12 and pPAFAH inh 3.
Screening CCCNC(=O)N1[C@@H](CO)[C@H](c2ccc(C3=CCCC3)cc2)[C@@H]1CN(CC)S(=O)(=O)c1ccccc1[N+](=O)[O-] returned mABHD4 FP -6.
OC(c1ccc(Cl)cc1)c1nnc(-c2ccccc2)o1 (configuration not stated) was read as mABHD4 FP -8, PAFAH2 inh 3, PAFAH1B2 inh 24*, PAFAH1B3 inh 0, HTRA1 inhibitor -11 and pPAFAH inh -2.
Screening C#CCNC(=O)C[C@H]1C(=O)N(CCCOC)C2=CCCCC[C@]21C(=O)OC returned mABHD4 FP 2.
Cc1cc(=O)n2[nH]c(SCc3ccc(Cl)cc3)nc2n1 was read as mABHD4 FP -5, PAFAH2 inh 18, PAFAH1B2 inh 50*, PAFAH1B3 inh -7, HTRA1 inhibitor -1 and pPAFAH inh 26*.
C[C@H](CO)N1C[C@H](C)[C@@H](CN(C)S(=O)(=O)c2cn(C)cn2)Oc2ccc(NS(=O)(=O)c3ccccc3)cc2C1=O was read as mABHD4 FP 0, PAFAH2 inh -5, PAFAH1B2 inh -3, PAFAH1B3 inh 2, HTRA1 inhibitor 3 and pPAFAH inh 4.
Screening Cc1cc2c(cc1S(=O)(=O)NCCc1ccccc1)NC(=O)CO2 returned mABHD4 FP 2, PAFAH2 inh 7, PAFAH1B2 inh 29*, PAFAH1B3 inh 8, HTRA1 inhibitor -1 and pPAFAH inh 6.
For O=C(Nc1ccc(C(O)(C(F)(F)F)C(F)(F)F)cc1)c1ccc(Cl)cc1 the results were mABHD4 FP -52.
O=C1C=C(O)c2cccc(O)c2C1=O was read as mABHD4 FP 41*, PAFAH2 inh 20, PAFAH1B2 inh 12, PAFAH1B3 inh 22, HTRA1 inhibitor 22 and pPAFAH inh 13.
Screening Cc1ccc(S(=O)(=O)N2CCC(C(=O)N[C@@H](Cc3ccccc3)C(=O)O)CC2)cc1 returned mABHD4 FP -5, PAFAH2 inh -1, PAFAH1B2 inh 22, PAFAH1B3 inh 4, HTRA1 inhibitor 8 and pPAFAH inh 3.
COc1cccc(/C=C/C(=O)Nc2ccc3[nH]c(=O)[nH]c3c2)c1 was read as mABHD4 FP 5, PAFAH2 inh 4, PAFAH1B2 inh 2, PAFAH1B3 inh 0, HTRA1 inhibitor -2 and pPAFAH inh 12.
Screening CCN(CC)CCCNC(=O)CC1Oc2ccccc2NC1=O (configuration not stated) returned mABHD4 FP 3.
O=C1CSc2ccc(C(=O)N3CCCC(C(=O)N4CCCC4)C3)cc2N1 (configuration not stated) was read as mABHD4 FP 2.
Screening CN1C(=O)c2cccc(NCCCN3C(=O)c4ccccc4C3=O)c2C1=O returned mABHD4 FP -2, PAFAH2 inh -1, PAFAH1B2 inh 0, PAFAH1B3 inh 15, HTRA1 inhibitor -6 and pPAFAH inh 3.
For Cc1nc(-c2cccc(S(=O)(=O)N3CCCCC3)c2)cs1 the results were mABHD4 FP 5, PAFAH2 inh 1, PAFAH1B2 inh 3, PAFAH1B3 inh 1, HTRA1 inhibitor -11 and pPAFAH inh 9.
O=c1[nH]c2ccc(S(=O)(=O)N3CCC(Cc4ccccc4)CC3)cc2o1 was read as mABHD4 FP -8, PAFAH2 inh 4, PAFAH1B2 inh 29*, PAFAH1B3 inh 0, HTRA1 inhibitor -10 and pPAFAH inh 14.
For CC(C)(C)c1ccc(-c2noc(CCC(=O)NC3CC3)n2)cc1 the results were mABHD4 FP 1.
`Cc1cc(NC(=O)CCC(=O)N(c2ccccc2)C2(C(=O)NC3CCCCC3)CCCC2)no1` gave mABHD4 FP -4, PAFAH2 inh 1, PAFAH1B2 inh 26*, PAFAH1B3 inh 7, HTRA1 inhibitor -4 and pPAFAH inh 5.
COc1ccc(S(=O)(=O)N2CCN(C(=O)[C@@H]3CCC(=O)N3C3OC(=O)c4ccccc43)CC2)cc1 (some centres not stated) was read as mABHD4 FP -11, PAFAH2 inh 5, PAFAH1B2 inh 33*, PAFAH1B3 inh 0, HTRA1 inhibitor 1 and pPAFAH inh 0.
Screening O=C(NCCSc1ncc(-c2ccc(F)cc2)[nH]1)c1ccc2c(c1)OCO2 returned mABHD4 FP 4, PAFAH2 inh 3, PAFAH1B2 inh 33*, PAFAH1B3 inh 2, HTRA1 inhibitor -6 and pPAFAH inh 1.
